Sampled rows, rich in hits. Any-hit rate of the full collection: about 2.7%.
PAFAH1B3 FP inh: blocks human PAF acetylhydrolase 1B catalytic subunit 3 | inhibition, % at 3.39 µM | AID 492972 | recombinant PAFAH1B3, FP-rhodamine probe, fluorescence polarization | 340,000 tested, 0.28% active;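 active means inhibition above the screen-wide average of all tested compounds plus 3 SD, cut at about 25% in these data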;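 further: 0% = enzyme with DMSO only and 100% = wells lacking PAFAH1B3 protein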
PAFAH2 inh: inhibitors of human PAFAH2; Q99487; recombinant PAFAH2, FP-rhodamine activity probe, fluorescence polarization; inhibition, % at 3.39 µM; 340,000 tested, 0.99% active;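 active means inhibition above the mean over all tested compounds plus 3 SD, cut at about 30% in these data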;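 further: inhibitors block probe labeling of enzyme so polarization drops; 0% = enzyme with DMSO and 100% = wells lacking PAFAH2 protein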
ASAP1 inh: ASAP1 ArfGAP inhibition; Q9ULH1; ASAP1-stimulated ARF1 GTP hydrolysis, GDP FP detection; inhibition, % at 16.5 µM; 360,000 tested, 0.19% active; in the data active means inhibition above about 25%;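 further: 0% = vehicle with enzyme and substrate and 100% = no enzyme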
Target sequence (Q9ULH1 325-724 limits assumed): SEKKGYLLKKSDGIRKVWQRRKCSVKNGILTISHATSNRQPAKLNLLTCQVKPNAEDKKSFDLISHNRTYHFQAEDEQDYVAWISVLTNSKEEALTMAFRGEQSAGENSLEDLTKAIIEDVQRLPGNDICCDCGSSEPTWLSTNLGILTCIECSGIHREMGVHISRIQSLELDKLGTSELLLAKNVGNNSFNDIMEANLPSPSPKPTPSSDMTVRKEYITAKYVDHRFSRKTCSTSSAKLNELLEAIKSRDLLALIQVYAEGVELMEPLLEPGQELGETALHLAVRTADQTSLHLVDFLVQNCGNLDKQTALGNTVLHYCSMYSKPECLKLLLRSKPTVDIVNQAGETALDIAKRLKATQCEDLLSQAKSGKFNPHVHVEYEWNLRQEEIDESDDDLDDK
pPAFAH FP inh: inhibitors of human plasma PAF acetylhydrolase (pPAFAH); Q13093; recombinant pPAFAH, FP-rhodamine probe fluorescence polarization; inhibition, % at 3.39 µM; 330,000 tested, 1.5% active; AID 463082;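 active means inhibition above the mean inhibition across the screen plus 3 SD, cut at about 25% in these data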;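 further: inhibitors block binding of the rhodamine activity-based probe so polarization drops; 0% = enzyme with DMSO and 100% = wells lacking pPAFAH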
ARFGAP1 inh: inhibits rat ARF GTPase activating protein 1 | 360,000 tested, 0.26% active | inhibition, % at 16.5 µM | Arfgap1-stimulated ARF1 GTP hydrolysis, GDP FP detection | Q62848;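 active means inhibition above a per-plate limit, mean inhibition of low control wells plus 3 SD, cut at about 25% in these data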;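 further: 0% = DMSO wells with enzyme and 100% = wells lacking Arfgap1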
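System: truncated rat Arfgap1 GAP domain / Medium: HEPES-based buffer, pH 7.5 / Also added: N-terminally truncated human ARF1-GTP substrate / Incubation: enzyme reaction 120 min at 25 °C after 20 min preincubation / Measured by: FP of antibody-bound GDP Alexa 633 tracer, ex 620/em 688 nm / Replicates: singlicate, each compound tested once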
PAFAH1B2 inh: inhibitors of human PAFAH1B2 | P68402 | recombinant PAFAH1B2, FP-rhodamine activity probe, fluorescence polarization | inhibition, % at 3.39 µM | 340,000 tested, 1.2% active | AID 492953;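 active means inhibition above the mean of all tested compounds plus 3 SD, cut at about 24% in these data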;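 further: 0% = enzyme with DMSO and 100% = wells lacking PAFAH1B2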
Target sequence (P68402 whole entry, looked up): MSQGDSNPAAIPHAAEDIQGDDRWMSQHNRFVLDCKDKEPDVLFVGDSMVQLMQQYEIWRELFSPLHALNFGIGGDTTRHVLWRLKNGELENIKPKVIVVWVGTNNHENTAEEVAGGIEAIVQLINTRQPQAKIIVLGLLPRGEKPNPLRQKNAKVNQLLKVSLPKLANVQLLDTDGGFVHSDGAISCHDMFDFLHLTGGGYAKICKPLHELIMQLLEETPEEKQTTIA
pPAFAH confirm: pPAFAH (human) inhibition, confirmed | recombinant pPAFAH, FP-Rh probe fluorescence polarization | shares compounds with pPAFAH FP inh | AID 463230 | inhibition, % at 3.39 µM | 2,300 tested, 72% active;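 active means mean inhibition of the triplicate above the hit cutoff set for the earlier primary screen, cut at about 25% in these data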;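 further: 0% = enzyme with DMSO and 100% = wells lacking pPAFAH enzyme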
The depositor's hits bear a star.

What do the screens show for `CCc1ccc(Nc2n[n+](-c3ccccc3)c(-c3c(Cl)cccc3Cl)s2)cc1`?
PAFAH1B3 FP inh: 2; PAFAH2 inh: 7; ASAP1 inh: -9; pPAFAH FP inh: 56*; ARFGAP1 inh: 3; PAFAH1B2 inh: 0; pPAFAH confirm: 34*

Results for CN(Cc1ccccc1)C(=O)c1cccc(NC(=O)Cc2ccc(NC(=O)C3CCCN(S(=O)(=O)c4cccc([N+](=O)[O-])c4)C3)cc2)c1 (stereo not drawn) ?
ASAP1 inh: 6; ARFGAP1 inh: 1

How did Cc1cc(C)c(-n2c(O)c(C=NCCN3CCOCC3)c(=O)[nH]c2=O)c(C)c1 do in these assays?
PAFAH1B3 FP inh: 3; PAFAH2 inh: -3; ASAP1 inh: -7; pPAFAH FP inh: 3; ARFGAP1 inh: 2; PAFAH1B2 inh: 5

How did COc1cc(CNc2ccc(O)cc2)cc(Br)c1OCc1ccccc1F do in these assays?
PAFAH1B3 FP inh: 10; PAFAH2 inh: 7; pPAFAH FP inh: 39*; PAFAH1B2 inh: 10; pPAFAH confirm: 8

Results for C[C@H](CO)N1C[C@H](C)[C@@H](CN(C)S(C)(=O)=O)Oc2ccc(NC(=O)Nc3ccc(C(F)(F)F)cc3)cc2C1=O ?
PAFAH1B3 FP inh: 1; PAFAH2 inh: -14; ASAP1 inh: 0; pPAFAH FP inh: 44*; ARFGAP1 inh: 12; PAFAH1B2 inh: 1; pPAFAH confirm: 45*

Results for COc1ccccc1Cc1c(-c2cccc(Cl)c2)nc2c3ccccc3ccn12 ?
ASAP1 inh: -2; ARFGAP1 inh: 12

How did N#CC(C(=S)Nc1ccccc1)c1nc2ccccc2[nH]1 (stereo not drawn) do in these assays?
PAFAH1B3 FP inh: -1; PAFAH2 inh: 16; ASAP1 inh: -11; pPAFAH FP inh: 8; ARFGAP1 inh: 5; PAFAH1B2 inh: 4

Results for O=C(Nc1ccccc1)c1ccc2nc(-c3ccco3)c(-c3ccco3)nc2c1 ?
PAFAH1B3 FP inh: 21; PAFAH2 inh: 27; ASAP1 inh: -5; pPAFAH FP inh: 66*; ARFGAP1 inh: -10; PAFAH1B2 inh: 13; pPAFAH confirm: 22

How did CC(C)C[C@@H]1COc2cc(N3CCCC3)ccc2S(=O)(=O)N1 do in these assays?
ASAP1 inh: -2; ARFGAP1 inh: 3

Results for O=C(COC(=O)/C=C/c1ccc(F)cc1)Nc1ccc(S(=O)(=O)N2CCOCC2)cc1 ?
PAFAH1B3 FP inh: 4; PAFAH2 inh: 4; ASAP1 inh: 12; pPAFAH FP inh: 3; ARFGAP1 inh: 17; PAFAH1B2 inh: 2

How did CCCCOCC1CN(CCCC)S(=O)(=O)c2c(Oc3ccc(OC)cc3)cccc2O1 (stereo not drawn) do in these assays?
ASAP1 inh: 4; ARFGAP1 inh: 7

How did Cc1ccc(S(=O)(=O)Nc2ccc(Cl)cc2C(=O)c2ccccc2)cc1 do in these assays?
PAFAH1B3 FP inh: 6; PAFAH2 inh: 6; ASAP1 inh: -5; pPAFAH FP inh: -1; ARFGAP1 inh: -2; PAFAH1B2 inh: 27*

Results for C#CCOCCOCCOCCNc1nc(N2CCN(C(=O)[C@H](CCC(=O)O)n3cc([C@@H](N)CCCCN)nn3)CC2)nc(N2CCN(C(=O)[C@H](CCCCN)n3cc([C@@H](N)CC(N)=O)nn3)CC2)n1 ?
PAFAH1B3 FP inh: 8; PAFAH2 inh: -1; ASAP1 inh: -6; pPAFAH FP inh: 2; ARFGAP1 inh: 1; PAFAH1B2 inh: -1

Results for COc1ccccc1NC(=O)c1cc2cc(Br)ccc2cc1O ?
PAFAH1B3 FP inh: 29*; PAFAH2 inh: 0; ASAP1 inh: 10; pPAFAH FP inh: 42*; ARFGAP1 inh: 4; PAFAH1B2 inh: 14; pPAFAH confirm: 45*

What do the screens show for `COc1ccc(NC(=O)NNC(=O)c2cc3ccccc3cc2O)cc1`?
PAFAH1B3 FP inh: 17; PAFAH2 inh: -3; ASAP1 inh: 6; pPAFAH FP inh: 18; ARFGAP1 inh: -11; PAFAH1B2 inh: 4

How did O=C(Nc1cccc(S(=O)(=O)NC2=NCCC2)c1)c1cc(-c2ccco2)nc2ccccc12 do in these assays?
PAFAH1B3 FP inh: 8; PAFAH2 inh: 4; ASAP1 inh: 15; pPAFAH FP inh: 43*; ARFGAP1 inh: 2; PAFAH1B2 inh: 0; pPAFAH confirm: 22

Results for O=C(CN(Cc1ccco1)C(=O)CNS(=O)(=O)c1ccc(Cl)cc1)NCc1ccc(F)cc1 ?
PAFAH1B3 FP inh: 2; PAFAH2 inh: 22; ASAP1 inh: -11; pPAFAH FP inh: 10; ARFGAP1 inh: 13; PAFAH1B2 inh: 26*

How did O=C(NNS(=O)(=O)c1ccccc1)c1ccccc1-n1cccc1 do in these assays?
PAFAH1B3 FP inh: 5; PAFAH2 inh: 9; ASAP1 inh: 2; pPAFAH FP inh: -5; ARFGAP1 inh: 9; PAFAH1B2 inh: 3

What do the screens show for `COC(=O)C1=C(C)N(C)C(=NCc2cc(OC)c(OC)c(OC)c2)NC1c1ccc(C(F)(F)F)cc1` (stereo not drawn)?
ASAP1 inh: -6; ARFGAP1 inh: 7

How did Cc1ccc(C(=O)O)cc1N1C(=O)c2cccc3c([N+](=O)[O-])ccc(c23)C1=O do in these assays?
PAFAH1B3 FP inh: 41*; PAFAH2 inh: 36*; ASAP1 inh: -10; pPAFAH FP inh: 36*; ARFGAP1 inh: -26; PAFAH1B2 inh: 15; pPAFAH confirm: 9

Results for O=S(=O)(Nc1nc(-c2sccc2Cl)cs1)c1cc(Cl)ccc1Cl ?
PAFAH1B3 FP inh: 0; PAFAH2 inh: 42*; pPAFAH FP inh: 47*; PAFAH1B2 inh: 4; pPAFAH confirm: 51*

Results for Cc1ccc(S(=O)(=O)N(CCCc2c(C)nc[nH]c2=O)c2ccccc2)cc1 ?
PAFAH1B3 FP inh: 7; PAFAH2 inh: 3; ASAP1 inh: 3; ARFGAP1 inh: 0; PAFAH1B2 inh: 4

Results for CC(OC(=O)c1ccc(Cl)cc1)C(=O)NCc1ccc2c(c1)OCO2 (stereo not drawn) ?
PAFAH1B3 FP inh: 7; PAFAH2 inh: 7; ASAP1 inh: 0; pPAFAH FP inh: 54*; ARFGAP1 inh: 8; PAFAH1B2 inh: 5; pPAFAH confirm: 2

Results for S=C(Nc1ccc(N2CCOCC2)cc1)Nc1ccc2nc(-c3ccco3)c(-c3ccco3)nc2c1 ?
PAFAH1B3 FP inh: 14; PAFAH2 inh: 7; ASAP1 inh: 5; pPAFAH FP inh: 43*; ARFGAP1 inh: 7; PAFAH1B2 inh: 3; pPAFAH confirm: 18

Results for CC(C)=C1C(=O)NN(c2ccc(C)c(Cl)c2)C1=O ?
PAFAH1B3 FP inh: 0; PAFAH2 inh: 18; ASAP1 inh: 4; pPAFAH FP inh: 59*; ARFGAP1 inh: -17; PAFAH1B2 inh: 10; pPAFAH confirm: 6
